Experimental data reported in ChEMBL document CHEMBL1146752, “Oxamyl dipeptide caspase inhibitors developed for the treatment of stroke” (Bioorg Med Chem Lett, 2004).

Assays:
Jurkat = assay: Inhibitory activity evaluated against human jurkat cell line in cellular assay; assay type: functional, cell-based
Outline: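 Human Jurkat cells, in an assay where caspase-8 is relevant but other caspases also contribute. Run for 24 h at 37 °C. Read-out is IC50 (µM).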

Rattus norvegicus = species: Rattus norvegicus; assay: Inhibitory activity evaluated against rat Con A embryonic cortical neurons in cellular assay; assay type: functional
SKW 6.4 = assay: Inhibitory activity was evaluated against human SKW 6.4 cell line in cellular assay; assay type: functional, cell-based
Outline: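 Cellular assay (Con A; SKW 6.4 cells) run for 24 h at 37 °C. Read-out is IC50 (µM).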

THP-1 = assay: Inhibitory activity evaluated against human THP-1 cell line in cellular assay; assay type: functional, cell-based
Outline: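 Human cells (monocytes; THP-1 line) in a caspase-1-dependent cellular assay run for 24 h at 37 °C. Read-out is IC50 (µM).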

Row | Compound | IC50 (Jurkat) [µM] | IC50 (Rattus norvegicus) [µM] | IC50 (SKW 6.4) [µM] | IC50 (THP-1) [µM]
1 | CC(C)[C@H](NC(=O)C(=O)Nc1ccncc1)C(=O)N[C@@H](CC(=O)O)C(=O)COc1c(F)c(F)cc(F)c1F | 15.8 | 50 | 30.1 | 5.67
2 | CC(C)[C@H](NC(=O)C(=O)Nc1cnccn1)C(=O)N[C@@H](CC(=O)O)C(=O)COc1c(F)c(F)cc(F)c1F | 0.17 | 5.9 | 19.1 | 1.44
3 | CC(C)[C@H](NC(=O)C(=O)Nc1cccc2ccccc12)C(=O)N[C@@H](CC(=O)O)C(=O)COc1ccc(-c2ccccc2)cc1 |  | > 50 |  | 1.12
4 | O=C(O)C[C@H](NC(=O)C1CCC(NC(=O)C(=O)Nc2cccc3ccccc23)C1)C(=O)COc1c(F)c(F)cc(F)c1F (stereo partly specified) |  | 2.5 |  | 0.93
5 | CC(C)[C@H](NC(=O)C(=O)Nc1ccccc1I)C(=O)N[C@@H](CC(=O)O)C(=O)COc1c(F)c(F)cc(F)c1F | 0.081 | 1 | 1.54 | 1.5
6 | CC(C)[C@H](NC(=O)C(=O)Nc1ccc(F)cc1)C(=O)N[C@@H](CC(=O)O)C(=O)COc1c(F)c(F)cc(F)c1F | 0.019 | 2 | 0.92 | 1.21
7 | O=C(O)C[C@H](NC(=O)C1Cc2ccccc2N1C(=O)C(=O)Nc1cccc2ccccc12)C(=O)COc1c(F)c(F)cc(F)c1F (stereo partly specified) |  | 50 |  | 22.1
8 | O=C(O)C[C@H](NC(=O)C1CCCCN1C(=O)C(=O)Nc1cccc2ccccc12)C(=O)COc1c(F)c(F)cc(F)c1F (stereo partly specified) |  | 16 |  | 
9 | CC(C)[C@H](NC(=O)C(=O)Nc1c(F)cccc1F)C(=O)N[C@@H](CC(=O)O)C(=O)COc1c(F)c(F)cc(F)c1F | 0.136 | 1 | 1.63 | 0.38
10 | CCCCCCCc1ccc(NC(=O)C(=O)N[C@H](C(=O)N[C@@H](CC(=O)O)C(=O)COc2c(F)c(F)cc(F)c2F)C(C)C)cc1 | 0.27 | > 50 | 13 | 6.6
11 | CC(C)[C@H](NC(=O)C(=O)Nc1cc(C(C)(C)C)ccc1C(C)(C)C)C(=O)N[C@@H](CC(=O)O)C(=O)COc1c(F)c(F)cc(F)c1F | 0.017 | 2 | 1.87 | 2.64
12 | CC(C)[C@H](NC(=O)C(=O)NCCc1ccccc1)C(=O)N[C@@H](CC(=O)O)C(=O)COc1c(F)c(F)cc(F)c1F | 4.7 | 3.5 | 0.61 | 0.08
13 | CC(C)[C@H](NC(=O)C(=O)Nc1cc(F)c(F)c(F)c1F)C(=O)N[C@@H](CC(=O)O)C(=O)COc1c(F)c(F)cc(F)c1F | 0.04 | 3.5 | 1.19 | 0.57
14 | CC(C)[C@H](NC(=O)C(=O)Nc1cccc(Oc2ccccc2)c1)C(=O)N[C@@H](CC(=O)O)C(=O)COc1c(F)c(F)cc(F)c1F | 1.15 | 1.1 | 2 | 1.85
15 | CC(C)[C@H](NC(=O)C(=O)Nc1ccccc1Oc1ccccc1)C(=O)N[C@@H](CC(=O)O)C(=O)COc1c(F)c(F)cc(F)c1F | 0.66 | 2.5 | 1.78 | 1.77
16 | CC(C)[C@H](NC(=O)C(=O)Nc1ccccc1Br)C(=O)N[C@@H](CC(=O)O)C(=O)COc1c(F)c(F)cc(F)c1F | 0.356 | 0.4 |  | 0.54
17 | CC(C)[C@H](NC(=O)C(=O)Nc1ccccc1Cc1ccccc1)C(=O)N[C@@H](CC(=O)O)C(=O)COc1c(F)c(F)cc(F)c1F | 0.009 | 2 | 1.56 | 0.18
18 | CC(C)[C@H](NC(=O)C(=O)Nc1cccc2ccccc12)C(=O)N[C@@H](CC(=O)O)C(=O)COc1ccc2ccccc2c1 |  | 7.3 |  | 1.93
19 | CNC(=O)C(=O)N[C@H](C(=O)N[C@@H](CC(=O)O)C(=O)COc1c(F)c(F)cc(F)c1F)C(C)C | 0.11 | 7 | 1.04 | 1.23
20 | O=C(O)C[C@H](NC(=O)[C@H](CCc1ccccc1)NC(=O)C(=O)Nc1cccc2ccccc12)C(=O)COc1c(F)c(F)cc(F)c1F |  | 3 |  | 7.53
21 | O=C(O)C[C@H](NC(=O)[C@H](Cc1ccccc1)NC(=O)C(=O)Nc1cccc2ccccc12)C(=O)COc1c(F)c(F)cc(F)c1F |  | 2.7 |  | 1.26
22 | O=C(O)C[C@H](NC(=O)C(NC(=O)C(=O)Nc1cccc2ccccc12)c1ccccc1)C(=O)COc1c(F)c(F)cc(F)c1F (stereo partly specified) |  | 0.5 |  | 2.77
23 | CC(C)C[C@H](NC(=O)C(=O)Nc1cccc2ccccc12)C(=O)N[C@@H](CC(=O)O)C(=O)COc1c(F)c(F)cc(F)c1F | 2.5 | 2.58 |  | 
24 | CC(C)[C@H](NC(=O)C(=O)Nc1cccc2ccccc12)C(=O)N[C@@H](CC(=O)O)C(=O)COc1c(F)cc(F)cc1F | 0.0052 | 0.3 |  | 
25 | O=C(O)C[C@H](NC(=O)C(NC(=O)C(=O)Nc1cccc2ccccc12)C1CCCCC1)C(=O)COc1c(F)c(F)cc(F)c1F (stereo partly specified) |  | 1.5 |  | 1.44

Row | Compound | IC50 (Jurkat) [µM] | IC50 (Rattus norvegicus) [µM] | IC50 (SKW 6.4) [µM] | IC50 (THP-1) [µM]
26 | CC(C)[C@H](NC(=O)C(=O)Nc1cccc2ccccc12)C(=O)N[C@@H](CC(=O)O)C(=O)COc1c(F)c(F)cc(F)c1F | 0.0061 | 0.55 |  | 
27 | CC(C)(C)C(NC(=O)C(=O)Nc1cccc2ccccc12)C(=O)N[C@@H](CC(=O)O)C(=O)COc1c(F)c(F)cc(F)c1F (stereo partly specified) |  | 2.9 |  | 0.27
28 | CC(C)[C@H](NC(=O)C(=O)N(C)c1cccc2ccccc12)C(=O)N[C@@H](CC(=O)O)C(=O)COc1c(F)c(F)cc(F)c1F | > 100 | > 50 | > 100 | 
29 | CC(C)[C@H](NC(=O)C(=O)Nc1cccc2c1CCCC2)C(=O)N[C@@H](CC(=O)O)C(=O)COc1c(F)c(F)cc(F)c1F | 0.175 | 2 | 1.07 | 1.1
30 | CC(C)[C@H](NC(=O)C(=O)Nc1cccc2ccccc12)C(=O)N[C@@H](CC(=O)O)C(=O)COP(C)(=O)c1ccccc1 (stereo partly specified) |  | 2 |  | 0.09
31 | CC(C)C[C@H](NC(=O)C(=O)Nc1cccc2ccccc12)C(=O)N[C@@H](CC(=O)O)C(=O)COc1c(F)cc(F)cc1F | 0.535 | 4.61 |  | 
32 | CC(C)[C@H](NC(=O)C(=O)Nc1ccccc1C(F)(F)F)C(=O)N[C@@H](CC(=O)O)C(=O)COc1c(F)c(F)cc(F)c1F | 0.0017 | 0.65 | 0.23 | 0.82
33 | CC(C)[C@H](NC(=O)C(=O)Nc1cccc2ccccc12)C(=O)N[C@@H](CC(=O)O)C(=O)COc1cccc2ccccc12 |  | 2.7 |  | 3.06
34 | COc1ccccc1NC(=O)C(=O)N[C@H](C(=O)N[C@@H](CC(=O)O)C(=O)COc1c(F)c(F)cc(F)c1F)C(C)C | 0.31 | 2.5 | 1.2 | 0.4
35 | CC(C)[C@H](NC(=O)C(=O)Nc1cccc2ccccc12)C(=O)N[C@@H](CC(=O)O)C(=O)COS(=O)c1ccccc1 (stereo partly specified) |  | > 50 |  | 8.3
36 | CC(C)[C@H](NC(=O)C(=O)Nc1cccc2ccccc12)C(=O)N[C@@H](CC(=O)O)C(=O)COc1c(F)cccc1F |  | 0.45 |  | 0.48
37 | CC(C)[C@H](NC(=O)C(=O)Nc1ccc2cc3ccccc3cc2c1)C(=O)N[C@@H](CC(=O)O)C(=O)COc1c(F)c(F)cc(F)c1F | 0.15 | 0.55 | 0.75 | 0.66
38 | COC(=O)c1cc(OCC(=O)[C@H](CC(=O)O)NC(=O)[C@@H](NC(=O)C(=O)Nc2cccc3ccccc23)C(C)C)no1 |  | 9 |  | 0.28
39 | CC(C)[C@H](NC(=O)C(=O)Nc1cccc2ccccc12)C(=O)N[C@@H](CC(=O)O)C(=O)COP(=O)(c1ccccc1)c1ccccc1 |  | 0.65 |  | 0.65
40 | CCCCC(NC(=O)C(=O)Nc1cccc2ccccc12)C(=O)N[C@@H](CC(=O)O)C(=O)COc1c(F)c(F)cc(F)c1F (stereo partly specified) |  | 1 |  | 
41 | CC(C)[C@H](NC(=O)C(=O)Nc1cccc2ccccc12)C(=O)N[C@@H](CC(=O)O)C(=O)COc1ccnc(C(F)(F)F)n1 |  | 2 |  | 0.25
42 | CC(C)C[C@H](NC(=O)C(=O)Nc1cccc2ccccc12)C(=O)N[C@@H](CC(=O)O)C(=O)COC(=O)c1c(Cl)cccc1Cl | 1.3 | 0.5 |  | 
43 | CC(C)[C@H](NC(=O)C(=O)Nc1cccc2ccccc12)C(=O)N[C@@H](CC(=O)O)C(=O)COC(=O)c1c(Cl)cccc1Cl | 0.0043 | 0.35 |  | 
44 | CC(C)[C@H](NC(=O)C(=O)Nc1ccccc1-c1ccccc1)C(=O)N[C@@H](CC(=O)O)C(=O)COc1c(F)c(F)cc(F)c1F | 0.2 | 2.5 | 0.48 | 0.16
45 | CC(C)[C@H](NC(=O)C(=O)Nc1c(F)c(F)c(F)c(F)c1F)C(=O)N[C@@H](CC(=O)O)C(=O)COc1c(F)c(F)cc(F)c1F | 0.39 | 2.9 | 14 | 0.47
46 | CC(C)[C@H](NC(=O)C(=O)Nc1ccc2ccccc2c1)C(=O)N[C@@H](CC(=O)O)C(=O)COc1c(F)c(F)cc(F)c1F | 0.0007 | 3.28 | 0.38 | 0.7
47 | CC(C)[C@H](NC(=O)C(=O)NC(c1ccccc1)c1ccccc1)C(=O)N[C@@H](CC(=O)O)C(=O)COc1c(F)c(F)cc(F)c1F | > 200 | 7.3 |  | 0.17
48 | CC(C)[C@H](NC(=O)C(=O)NNc1ccccc1)C(=O)N[C@@H](CC(=O)O)C(=O)COc1c(F)c(F)cc(F)c1F | 2.35 | 20 | 9.9 | 6.58
49 | CC(C)[C@H](NC(=O)C(=O)NOCc1ccccc1)C(=O)N[C@@H](CC(=O)O)C(=O)COc1c(F)c(F)cc(F)c1F | 30.8 | 15 |  | > 32
50 | CC(C)[C@H](NC(=O)C(=O)Nc1ccc2c(c1)CCC2)C(=O)N[C@@H](CC(=O)O)C(=O)COc1c(F)c(F)cc(F)c1F | 0.041 | 1 | 0.27 | 1.28
